Columns and labels:
Format in all cases: cell-based
[1] = target: T1, Transient receptor potential cation channel subfamily V member 1 (Homo sapiens, UniProt Q8NER1); assay: Displacement of [3H]-resiniferatoxin from human TRPV1 expressed in CHO cells incubated for 60 mins by scintillation counting analysis
Summary of the method: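 Competition binding against [3H]-resiniferatoxin using human TRPV1 heterologously expressed in CHO cells; Ki reported. Mean ± SEM of at least three experiments.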

[2] = target: T1, Transient receptor potential cation channel subfamily V member 1; assay: Agonist activity at human TRPV1 expressed in CHO cells assessed as 45Ca2+ uptake incubated for 5 mins by liquid scintillation counting analysis
Summary of the method: (§1)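 Human TRPV1 heterologously expressed in CHO cells; 45Ca2+ uptake measured. Maximal response defined with saturating capsaicin (1 μM). Mean ± SEM of at least three experiments. Where shown, % agonism refers to test concentrations of 3–30 μM.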

[3] = target: T1, Transient receptor potential cation channel subfamily V member 1; assay: Antagonist activity at human TRPV1 expressed in CHO cells assessed as inhibition of capsaicin-induced 45Ca2+ uptake preincubated for 15 mins prior to capsaicin challenge measured after 5 mins by liquid scintillation counting analysis
Summary of the method: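 Human TRPV1 heterologously expressed in CHO cells; cells pre-incubated with antagonist for 15 min, then challenged with capsaicin (30 nM) and 45Ca2+ uptake measured. Dose-dependent inhibition was used to derive Ki(ant), correcting for capsaicin–antagonist competition. Values are mean ± SEM of at least three experiments.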

[4] = target: T1, Transient receptor potential cation channel subfamily V member 1; assay: Antagonist activity at human TRPV1 expressed in CHO cells assessed as inhibition of capsaicin-induced 45Ca2+ uptake preincubated for 30 mins prior to capsaicin challenge measured after 5 mins by liquid scintillation counting analysis
Summary of the method: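 CHO cells heterologously expressing human TRPV1 were given a 30 min pre-incubation with antagonist before challenge with capsaicin (30 nM). Capsaicin-stimulated 45Ca2+ uptake was read out, and Ki(ant) was derived from dose-dependent inhibition, allowing for competition with capsaicin. Values are mean ± SEM, with n ≥ 3 experiments.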

[5] = target: T1, Transient receptor potential cation channel subfamily V member 1; assay: Antagonist activity at human TRPV1 expressed in CHO cells assessed as inhibition of capsaicin-induced 45Ca2+ uptake incubated for 5 mins by liquid scintillation counting analysis
[6] = target: T1, Transient receptor potential cation channel subfamily V member 1; assay: Agonist activity at human TRPV1 expressed in CHO cells assessed as 45Ca2+ uptake at 3 to 30 uM incubated for 5 mins by liquid scintillation counting analysis; summary of the method: as §1
[7] = target: T1, Transient receptor potential cation channel subfamily V member 1; assay: Antagonist activity at human TRPV1 expressed in CHO cells assessed as inhibition of capsaicin-induced 45Ca2+ uptake at 3 to 30 uM incubated for 5 mins by liquid scintillation counting analysis

T1 sequence (Q8NER1 whole entry): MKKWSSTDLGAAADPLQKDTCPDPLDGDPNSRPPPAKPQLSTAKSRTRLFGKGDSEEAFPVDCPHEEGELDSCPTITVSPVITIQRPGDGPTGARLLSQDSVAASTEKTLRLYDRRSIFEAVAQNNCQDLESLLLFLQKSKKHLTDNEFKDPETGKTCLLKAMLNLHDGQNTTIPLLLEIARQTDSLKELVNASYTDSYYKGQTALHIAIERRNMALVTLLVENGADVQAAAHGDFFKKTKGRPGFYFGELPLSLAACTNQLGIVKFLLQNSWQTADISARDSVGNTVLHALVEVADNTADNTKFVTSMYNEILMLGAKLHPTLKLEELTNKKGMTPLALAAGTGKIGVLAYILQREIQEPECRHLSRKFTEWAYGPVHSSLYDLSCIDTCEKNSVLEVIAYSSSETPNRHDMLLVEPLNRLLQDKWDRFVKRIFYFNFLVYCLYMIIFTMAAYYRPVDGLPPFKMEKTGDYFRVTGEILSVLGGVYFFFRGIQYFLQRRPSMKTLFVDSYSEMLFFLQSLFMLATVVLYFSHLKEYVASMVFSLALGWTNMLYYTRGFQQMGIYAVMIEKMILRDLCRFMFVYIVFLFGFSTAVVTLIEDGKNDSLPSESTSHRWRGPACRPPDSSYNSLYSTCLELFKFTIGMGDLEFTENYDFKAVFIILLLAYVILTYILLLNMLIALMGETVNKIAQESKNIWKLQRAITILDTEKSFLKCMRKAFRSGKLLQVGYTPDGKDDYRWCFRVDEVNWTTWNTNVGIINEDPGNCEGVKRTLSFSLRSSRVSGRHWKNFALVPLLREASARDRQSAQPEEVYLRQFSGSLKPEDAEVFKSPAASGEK

| SMILES | Ki [1] [nM] | EC50 [2] | Ki [3] [nM] | Ki [4] [nM] | Ki [5] [nM] | Activity [6] [%] | inhibition [7] [%] |
| --- | --- | --- | --- | --- | --- | --- | --- |
| Cc1cccc(N(C(=O)NCc2ccc(C(F)(F)F)nc2N2CCC(C)CC2)c2ccc(NS(C)(=O)=O)c(F)c2)c1 | 490 | Not Active | 2200 | 860 | – | – | – |
| CC1CCN(c2nc(C(F)(F)F)ccc2CNC(=O)Nc2ccc(NS(C)(=O)=O)c(F)c2)CC1 | 83 | Not Active | – | – | 149 | – | – |
| CC1CCN(c2nc(C(F)(F)F)ccc2CCNC(=O)C(C)c2ccc(NS(C)(=O)=O)c(F)c2)CC1 (stereo unspecified) | 54 | Not Active | – | – | 95 | – | – |
| CC1CCN(c2nc(C(F)(F)F)ccc2CNC(=O)C(C)c2ccc(NS(C)(=O)=O)c(F)c2)CC1 (stereo unspecified) | – | Not Active | – | – | – | – | – |
| CC1CCN(c2nc(C(F)(F)F)ccc2CNC(=O)Nc2ccc(CNS(C)(=O)=O)c(F)c2)CC1 | 6.77 | Not Active | – | – | 12.5 | – | – |
| CC1CCN(c2nc(C(F)(F)F)ccc2CNC(=O)[C@@H](C)c2ccc(NS(C)(=O)=O)c(F)c2)CC1 | – | Not Active | – | – | – | – | – |
| CC1CCN(c2nc(C(F)(F)F)ccc2CCNC(=O)Nc2ccc(NS(C)(=O)=O)c(F)c2)CC1 | 210 | – | – | – | – | 29 | 49 |
| CC1CCN(c2nc(C(F)(F)F)ccc2CNC(=O)C(C)c2ccc(CNS(C)(=O)=O)c(F)c2)CC1 (stereo unspecified) | 230 | Not Active | – | – | 27.6 | – | – |
| CC1CCN(c2nc(C(F)(F)F)ccc2CNC(=O)NCc2ccc(NS(C)(=O)=O)c(F)c2)CC1 | – | Not Active | – | – | – | – | – |
| CC1CCN(c2nc(C(F)(F)F)ccc2CNC(=O)N(C)c2ccc(NS(C)(=O)=O)c(F)c2)CC1 | 1160 | Not Active | – | – | 59 | – | – |
| CC1CCN(c2nc(C(F)(F)F)ccc2CNC(=O)NCc2ccc(CNS(C)(=O)=O)c(F)c2)CC1 | 410 | Not Active | – | – | 199 | – | – |
| CC1CCN(c2nc(C(F)(F)F)ccc2CNC(=O)NC(C)c2ccc(NS(C)(=O)=O)c(F)c2)CC1 (stereo unspecified) | 31.6 | Not Active | – | – | 28.1 | – | – |
